Measurements taken from ChEMBL document CHEMBL2062469, “1-(2-Mercaptobenzenesulfonyl)-3-hydroxyguanidines--novel potent antiproliferatives, synthesis and in vitro biological activity” (2012).

Assays:
Type in all cases: functional
SF-539 = test: Cytostatic activity against human SF539 cells
Procedure, shortened: (§1)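 NCI-60 human tumor cell line screen run by the US National Cancer Institute under the NIH Developmental Therapeutics Program protocol. A single-dose prescreen at 10 µM came first. Selected compounds then went into the 5-dose assay. Cytostatic activity is reported as GI50 (µM).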

EKVX = test: Cytostatic activity against human EKVX cells; procedure, shortened: as §1
PC-3 = test: Cytostatic activity against human PC3 cells; procedure, shortened: as §1
HOP-92 = test: Cytostatic activity against human HOP92 cells; procedure, shortened: as §1
NCI/ADR-RES = test: Cytostatic activity against human NCI-ADR-RES cells; procedure, shortened: as §1
786-0 = test: Cytostatic activity against human 786-0 cells; procedure, shortened: as §1
CCRF-CEM = test: Cytostatic activity against human CCRF-CEM cells; procedure, shortened: as §1
NCI-H226 = test: Cytostatic activity against human NCI-H226 cells; procedure, shortened: as §1
UO-31 = test: Cytostatic activity against human UO31 cells
Procedure, shortened: (§2)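 Human tumour cell lines from the NCI-60 panel, tested at the US National Cancer Institute under the NIH Developmental Therapeutics Program protocol. A single-dose prescreen at 10 µM came first. Selected compounds then went to a 5-dose assay, which gave GI50 and TGI values in µM.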

K562 = test: Cytostatic activity against human K562 cells; procedure, shortened: as §1
A498 = test: Cytostatic activity against human A498 cells; procedure, shortened: as §1
SW-620 = test: Cytostatic activity against human SW620 cells; procedure, shortened: as §2
U-251 = test: Cytostatic activity against human U251 cells; procedure, shortened: as §2
OVCAR-3 = test: Cytostatic activity against human OVCAR3 cells; procedure, shortened: as §1
COLO 205 = test: Cytostatic activity against human COLO205 cells; procedure, shortened: as §1
OVCAR-8 = test: Cytostatic activity against human OVCAR8 cells; procedure, shortened: as §1
SN12C = test: Cytostatic activity against human SN12C cells; procedure, shortened: as §1
HCC 2998 = test: Cytostatic activity against human HCC2998 cells; procedure, shortened: as §1
T47D = test: Cytostatic activity against human T47D cells; procedure, shortened: as §2
HT-29 = test: Cytostatic activity against human HT-29 cells; procedure, shortened: as §1
DU-145 = test: Cytostatic activity against human DU145 cells; procedure, shortened: as §1
HCT-116 = test: Cytostatic activity against human HCT116 cells; procedure, shortened: as §1
MDA-MB-435 = test: Cytostatic activity against human MDA-MB-435 cells; procedure, shortened: as §1
SNB-19 = test: Cytostatic activity against human SNB19 cells; procedure, shortened: as §1
UACC-257 = test: Cytostatic activity against human UACC257 cells; procedure, shortened: as §2
NCI-H460 = test: Cytostatic activity against human NCI-H460 cells; procedure, shortened: as §1
[1] = Cytostatic activity against human […] cells; procedure, shortened: as §1
NCI-H522 = test: Cytostatic activity against human NCI-H522 cells; procedure, shortened: as §1
HCT-15 = test: Cytostatic activity against human HCT15 cells; procedure, shortened: as §1
OVCAR-5 = test: Cytostatic activity against human OVCAR5 cells; procedure, shortened: as §1
SNB-75 = test: Cytostatic activity against human SNB75 cells; procedure, shortened: as §2
IGROV-1 = test: Cytostatic activity against human IGROV1 cells; procedure, shortened: as §1
MDA-MB-231 = test: Cytostatic activity against human MDA-MB-231/ATCC cells; procedure, shortened: as §1
OVCAR-4 = test: Cytostatic activity against human OVCAR4 cells; procedure, shortened: as §1
M14 = test: Cytostatic activity against human M14 cells; procedure, shortened: as §1
SK-MEL-5 = test: Cytostatic activity against human SK-MEL-5 cells; procedure, shortened: as §1
SR = test: Cytostatic activity against human SR cells; procedure, shortened: as §2
CAKI-1 = test: Cytostatic activity against human Caki1 cells; procedure, shortened: as §1
MDA-MB-468 = test: Cytostatic activity against human MDA-MB-468 cells; procedure, shortened: as §1
ACHN = test: Cytostatic activity against human ACHN cells; procedure, shortened: as §1
KM12 = test: Cytostatic activity against human KM12 cells; procedure, shortened: as §1
LOX IMVI = test: Cytostatic activity against human LOXIMVI cells; procedure, shortened: as §1
Hs-578T = test: Cytostatic activity against human Hs 578T cells; procedure, shortened: as §1
SK-OV-3 = test: Cytostatic activity against human SKOV3 cells; procedure, shortened: as §1
NCI-H23 = test: Cytostatic activity against human NCI-H23 cells; procedure, shortened: as §1
SF-268 = test: Cytostatic activity against human SF268 cells; procedure, shortened: as §1
MCF7 = test: Cytostatic activity against human MCF7 cells; procedure, shortened: as §1
SK-MEL-2 = test: Cytostatic activity against human SK-MEL-2 cells; procedure, shortened: as §1
HOP-62 = test: Cytostatic activity against human HOP62 cells; procedure, shortened: as §1
UACC-62 = test: Cytostatic activity against human UACC62 cells; procedure, shortened: as §2
SF-295 = test: Cytostatic activity against human SF295 cells; procedure, shortened: as §1
BT-549 = test: Cytostatic activity against human BT549 cells; procedure, shortened: as §1
NCI-H322M = test: Cytostatic activity against human NCI-H322M cells; procedure, shortened: as §1
Malme-3M = test: Cytostatic activity against human MALME-3M cells; procedure, shortened: as §1
SK-MEL-28 = test: Cytostatic activity against human SK-MEL-28 cells; procedure, shortened: as §1
RXF 393 = test: Cytostatic activity against human RXF393 cells; procedure, shortened: as §1
MOLT-4 = test: Cytostatic activity against human MOLT4 cells; procedure, shortened: as §1

GI50 (PC-3): 1.85 µM
GI50 (786-0): 2.27 µM
GI50 (CCRF-CEM): 1.04 µM
GI50 (NCI-H226): 2.01 µM
GI50 (K562): 1.53 µM
GI50 (SW-620): 1.46 µM
GI50 (U-251): 1.4 µM
GI50 (OVCAR-3): 1.7 µM
GI50 (COLO 205): 1.75 µM
GI50 (OVCAR-8): 1.77 µM
GI50 (HCC 2998): 1.85 µM
GI50 (T47D): 1.69 µM
GI50 (HT-29): 1.85 µM
GI50 (DU-145): 1.67 µM
GI50 (HCT-116): 1.52 µM
GI50 (MDA-MB-435): 1.38 µM
GI50 (NCI-H460): 1.79 µM
GI50 (NCI-H522): 0.24 µM
GI50 (HCT-15): 2.02 µM
GI50 (OVCAR-5): 2.06 µM
GI50 (MDA-MB-231): 1.68 µM
GI50 (OVCAR-4): 1.71 µM
GI50 (SK-MEL-5): 1.52 µM
GI50 (MDA-MB-468): 1.53 µM
GI50 (ACHN): 1.7 µM
GI50 (SK-OV-3): 1.81 µM
GI50 (NCI-H23): 1.77 µM
GI50 (MCF7): 1.36 µM
GI50 (SK-MEL-2): 2.01 µM
GI50 (BT-549): 1.96 µM
GI50 (NCI-H322M): 1.58 µM
GI50 (SK-MEL-28): 1.68 µM
GI50 (MOLT-4): 1.14 µM
Compound: N=C(NO)NS(=O)(=O)c1cc(-c2nnc(-c3ccccc3)s2)c(Cl)cc1SCc1ccc2c(c1)OCO2
GI50 (SF-539): 2.15 µM
TGI (SF-539): 4.1 µM
GI50 (EKVX): 1.65 µM
TGI (EKVX): 2.99 µM
TGI (PC-3): 4.13 µM
GI50 (HOP-92): 1.82 µM
TGI (HOP-92): 5.1 µM
GI50 (NCI/ADR-RES): 3.68 µM
TGI (CCRF-CEM): 3.66 µM
TGI (NCI-H226): 4.02 µM
GI50 (UO-31): 1.28 µM
TGI (UO-31): 3.54 µM
TGI (K562): 3.94 µM
GI50 (A498): 1.98 µM
TGI (A498): 5.52 µM
TGI (SW-620): 2.86 µM
TGI (U-251): 2.85 µM
TGI (OVCAR-3): 3.08 µM
TGI (COLO 205): 3.28 µM
TGI (OVCAR-8): 3.74 µM
GI50 (SN12C): 1.62 µM
TGI (SN12C): 3.45 µM
TGI (HCC 2998): 3.59 µM
TGI (T47D): 4.15 µM
TGI (HT-29): 3.43 µM
TGI (DU-145): 3.11 µM
TGI (HCT-116): 3.31 µM
TGI (MDA-MB-435): 2.77 µM
GI50 (SNB-19): 1.77 µM
TGI (SNB-19): 3.83 µM
GI50 (UACC-257): 1.67 µM
TGI (UACC-257): 3.23 µM
TGI (NCI-H460): 3.56 µM
GI50 [1]: 1.76 µM
TGI [1]: 4.52 µM
TGI (NCI-H522): 0.8 µM
TGI (HCT-15): 4.34 µM
TGI (OVCAR-5): 4.36 µM
GI50 (SNB-75): 1.07 µM
TGI (SNB-75): 2.34 µM
GI50 (IGROV-1): 1.68 µM
TGI (IGROV-1): 3.95 µM
TGI (MDA-MB-231): 3.37 µM
TGI (OVCAR-4): 4.98 µM
GI50 (M14): 1.74 µM
TGI (M14): 3.47 µM
TGI (SK-MEL-5): 2.84 µM
GI50 (SR): 0.88 µM
TGI (SR): 4.1 µM
GI50 (CAKI-1): 2.03 µM
TGI (CAKI-1): 4.42 µM
TGI (MDA-MB-468): 2.93 µM
TGI (ACHN): 3.15 µM
GI50 (KM12): 1.64 µM
TGI (KM12): 3.03 µM
GI50 (LOX IMVI): 1.73 µM
GI50 (Hs-578T): 2.41 µM
TGI (Hs-578T): 6.61 µM
TGI (SK-OV-3): 3.34 µM
TGI (NCI-H23): 3.85 µM
GI50 (SF-268): 1.61 µM
TGI (SF-268): 3.32 µM
TGI (MCF7): 3.01 µM
TGI (SK-MEL-2): 3.75 µM
GI50 (HOP-62): 1.93 µM
TGI (HOP-62): 3.71 µM
GI50 (UACC-62): 1.7 µM
TGI (UACC-62): 3.53 µM
GI50 (SF-295): 1.63 µM
TGI (SF-295): 3.55 µM
TGI (BT-549): 4 µM
TGI (NCI-H322M): 4.28 µM
GI50 (Malme-3M): 1.71 µM
TGI (Malme-3M): 3.6 µM
TGI (SK-MEL-28): 3.5 µM
GI50 (RXF 393): 1.68 µM
TGI (RXF 393): 3.53 µM
TGI (MOLT-4): 3.08 µM
